Results on 15 molecules are retold here after ChEMBL document CHEMBL1126288, “Pyrimido[1,6-a]benzimidazoles: a new class of DNA gyrase inhibitors” (1992).

One experiment relates to Pseudomonas aeruginosa. As to the kind of experiment: In vitro for antibacterial activity against Pseudomonas aeruginosa 799/61. Format: functional.
In experiment [1] the test system is Escherichia coli. Nature of the experiment: In vitro for antibacterial activity against Escherichia coli B (Ec(B)). Format: functional.
In the next experiment the test system is Enterobacter cloacae. As to the kind of experiment: In vitro for antibacterial activity against Enterobacter cloacae P99. Format: functional.
Another experiment deals with Micrococcus luteus. Nature of the experiment: In vitro for antibacterial activity against Micrococcus luteus ATCC 8340. The format is functional.
Another experiment concerns Staphylococcus aureus. As to the kind of experiment: In vitro for antibacterial activity against Staphylococcus aureus 887. Format: functional.
Experiment [2] deals with Escherichia coli. Nature of the experiment: In vitro for antibacterial activity against Escherichia coli 1527E (Ec(C)). Format: functional.
The subject of a further experiment is Bacillus subtilis. As to the kind of experiment: In vitro for antibacterial activity against Bacillus subtilis ATCC 585369. Format: functional.
The target of experiment [3] is DNA gyrase (Escherichia coli) (UniProt P0AES6+P0AES4). As to the kind of experiment: Inhibitory activity against Escherichia coli DNA gyrase (represented as MNEC). Format: protein-complex assay. A digest of the protocol:
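Supercoiling assay. Gyrase subunits mixed equimolar and reconstituted to A2B2 for 30 min at 25 °C. Compound 0.1–100 µg/mL, 37 °C, 30 min. Read on 0.8% agarose gel; MNEC = highest concentration leaving all DNA fully supercoiled.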

In another experiment the test system is Klebsiella oxytoca. Nature of the experiment: In vitro for antibacterial activity against Klebsiella oxytoca 1082E. Format: functional.
Experiment [4] relates to Escherichia coli. As to the kind of experiment: In vitro for antibacterial activity against Escherichia coli 1346 (Ec(A)). Format: functional.
Experiment [5] relates to Staphylococcus haemolyticus. Nature of the experiment: In vitro for antibacterial activity against Staphylococcus haemolyticus 75 (quinolone-resistant). Format: functional.

≈ marks a conversion by molar mass, not a printed value.

In general, MIC refers to the least concentration at which growth counts as inhibited. Read a low MIC as a more susceptible organism. In the case of `CCn1c2cc(N3CCN(C)CC3)c(F)cc2n2c(=O)[nH]c(=O)cc12`, the MIC with Pseudomonas aeruginosa was over 32 µg/mL; in the experiment with Escherichia coli [1] it was 2 µg/mL (≈ 5.79 µM); in the experiment on Enterobacter cloacae, 16 µg/mL (≈ 46.3 µM); in the experiment on Micrococcus luteus it was over 32 µg/mL; against Staphylococcus aureus, over 32 µg/mL; in the experiment with Escherichia coli [2] it was 32 µg/mL (≈ 92.7 µM). The MIC against Bacillus subtilis was 16 µg/mL (≈ 46.3 µM); in the experiment with Klebsiella oxytoca it was over 32 µg/mL; in the experiment on Escherichia coli [4], 16 µg/mL (≈ 46.3 µM). In addition, the MNEC in experiment [3] stood at 2 µg/mL.
Turning to `CN1CCN(c2cc3c(cc2F)n2c(=O)n(O)c(=O)cc2n3C2CC2)CC1`, the minimal inhibitory concentration (MIC) was 32 µg/mL (≈ 85.7 µM) in experiment [5]; 2 µg/mL (≈ 5.36 µM) against Pseudomonas aeruginosa; under 0.03 µg/mL against Escherichia coli [1]; 0.12 µg/mL (≈ 0.321 µM) with Enterobacter cloacae; 32 µg/mL (≈ 85.7 µM) in the experiment on Micrococcus luteus; 4 µg/mL (≈ 10.7 µM) in the experiment on Staphylococcus aureus. Besides, the MIC with Escherichia coli [2] is 0.12 µg/mL (≈ 0.321 µM); in the experiment on Bacillus subtilis it was 2 µg/mL (≈ 5.36 µM); in the experiment on Klebsiella oxytoca, 0.25 µg/mL (≈ 0.67 µM); against Escherichia coli [4], under 0.03 µg/mL. The MNEC in experiment [3] is 1 µg/mL.
Regarding `CCn1c2cc(N3CCN(C)CC3)c(F)cc2n2c(=O)nc(N)cc12`, the MIC (in experiment [5]; against Pseudomonas aeruginosa; with Escherichia coli [1]; against Enterobacter cloacae; against Micrococcus luteus; with Staphylococcus aureus) was over 32 µg/mL each time. Also, the MIC against Escherichia coli [2], with Bacillus subtilis, against Klebsiella oxytoca and with Escherichia coli [4] was over 32 µg/mL throughout. For the same molecule, the MNEC in experiment [3] is over 10 µg/mL.
As for `CNn1c(=O)cc2n(C3CC3)c3cc(N4CCNCC4)c(F)cc3n2c1=O`, the MIC in [5] was 128 µg/mL (≈ 344 µM); against Pseudomonas aeruginosa it was 32 µg/mL (≈ 85.9 µM); against Escherichia coli [1], 0.5 µg/mL (≈ 1.34 µM); against Enterobacter cloacae it was 4 µg/mL (≈ 10.7 µM); against Micrococcus luteus, 128 µg/mL (≈ 344 µM); with Staphylococcus aureus, 16 µg/mL (≈ 43 µM). The MIC against Escherichia coli [2] turned out to be 8 µg/mL (≈ 21.5 µM); against Bacillus subtilis, 8 µg/mL (≈ 21.5 µM); in the experiment on Klebsiella oxytoca, 8 µg/mL (≈ 21.5 µM); in the experiment on Escherichia coli [4], 1 µg/mL (≈ 2.69 µM). For the same molecule, in [3], the MNEC came to 0.1 µg/mL.
Consider `O=c1cc2n(C3CC3)c3cc(N4CCNCC4)c(F)cc3n2c(=O)[nH]1`, for which the minimum inhibitory concentration (MIC) against Pseudomonas aeruginosa is 32 µg/mL (≈ 93.2 µM); in the experiment on Escherichia coli [1], 0.5 µg/mL (≈ 1.46 µM); against Enterobacter cloacae it was 8 µg/mL (≈ 23.3 µM); against Micrococcus luteus it was over 32 µg/mL; against Staphylococcus aureus it was over 32 µg/mL; against Escherichia coli [2], 8 µg/mL (≈ 23.3 µM). Further, the minimum inhibitory concentration (MIC) in the experiment on Bacillus subtilis was 8 µg/mL (≈ 23.3 µM); in the experiment on Klebsiella oxytoca, 16 µg/mL (≈ 46.6 µM); against Escherichia coli [4], 2 µg/mL (≈ 5.82 µM). The molecule further registered an MNEC in experiment [3] of 0.2 µg/mL.
For `CCn1cc(C(=O)O)c(=O)c2cc(F)c(N3CCNCC3)cc21` [NORFLOXACIN], the MIC in [5] was over 64 µg/mL; in the experiment on Pseudomonas aeruginosa it was 1 µg/mL (≈ 3.13 µM); against Escherichia coli [1], 0.12 µg/mL (≈ 0.376 µM); against Enterobacter cloacae, 0.25 µg/mL (≈ 0.783 µM); against Micrococcus luteus, 32 µg/mL (≈ 100 µM); in the experiment with Staphylococcus aureus, 4 µg/mL (≈ 12.5 µM). Besides, the MIC amounted to 0.12 µg/mL (≈ 0.376 µM) in the experiment on Escherichia coli [2], 1 µg/mL (≈ 3.13 µM) in the experiment with Bacillus subtilis, 0.25 µg/mL (≈ 0.783 µM) in the experiment on Klebsiella oxytoca and 0.12 µg/mL (≈ 0.376 µM) against Escherichia coli [4].
As to `O=c1cc2n(C3CC3)c3cc(N4CCNCC4)c(F)cc3n2c(=O)n1O`, the MIC in experiment [5] is over 64 µg/mL; against Pseudomonas aeruginosa, 2 µg/mL (≈ 5.57 µM); in the experiment on Escherichia coli [1], under 0.25 µg/mL; in the experiment on Enterobacter cloacae, 1 µg/mL (≈ 2.78 µM); against Micrococcus luteus, 8 µg/mL (≈ 22.3 µM); in the experiment on Staphylococcus aureus, over 64 µg/mL. For the same molecule, the MIC is 2 µg/mL (≈ 5.57 µM) in the experiment with Escherichia coli [2], 4 µg/mL (≈ 11.1 µM) in the experiment on Bacillus subtilis, 1 µg/mL (≈ 2.78 µM) against Klebsiella oxytoca and under 0.25 µg/mL against Escherichia coli [4]. The molecule also showed an MNEC in experiment [3] of 1 µg/mL.
For the molecule `CN1CCN(c2c(F)cc3c(=O)c(C(=O)O)cn(CCF)c3c2F)CC1` [FLEROXACIN], the MIC in [5] was found to be 32 µg/mL (≈ 86.6 µM); in the experiment on Pseudomonas aeruginosa it was 0.5 µg/mL (≈ 1.35 µM); against Escherichia coli [1], 0.06 µg/mL (≈ 0.162 µM); against Enterobacter cloacae it was 0.12 µg/mL (≈ 0.325 µM); in the experiment on Micrococcus luteus, 16 µg/mL (≈ 43.3 µM); in the experiment with Staphylococcus aureus it was 2 µg/mL (≈ 5.42 µM). For the same molecule, the MIC came out at 0.06 µg/mL (≈ 0.162 µM) with Escherichia coli [2], 0.5 µg/mL (≈ 1.35 µM) with Bacillus subtilis, 0.12 µg/mL (≈ 0.325 µM) in the experiment with Klebsiella oxytoca and 0.12 µg/mL (≈ 0.325 µM) with Escherichia coli [4].
Turning to `Nn1c(=O)cc2n(C3CC3)c3cc(N4CCNCC4)c(F)cc3n2c1=O`, the minimal inhibitory concentration (MIC) in experiment [5] is over 64 µg/mL; against Pseudomonas aeruginosa it was 8 µg/mL (≈ 22.3 µM); against Escherichia coli [1] it was 0.25 µg/mL (≈ 0.698 µM); against Enterobacter cloacae, 2 µg/mL (≈ 5.58 µM); against Micrococcus luteus, over 64 µg/mL; with Staphylococcus aureus, 64 µg/mL (≈ 179 µM). For the same molecule, the minimum inhibitory concentration (MIC) stood at 2 µg/mL (≈ 5.58 µM) against Escherichia coli [2], 4 µg/mL (≈ 11.2 µM) against Bacillus subtilis, 4 µg/mL (≈ 11.2 µM) with Klebsiella oxytoca and 1 µg/mL (≈ 2.79 µM) in the experiment with Escherichia coli [4]. Besides, the MNEC in [3] came out at 0.2 µg/mL.
For `CN(C)n1c(=O)cc2n(C3CC3)c3cc(N4CCNCC4)c(F)cc3n2c1=O`, the minimal inhibitory concentration (MIC) in experiment [5] is over 128 µg/mL; against Pseudomonas aeruginosa, 64 µg/mL (≈ 166 µM); against Escherichia coli [1], 1 µg/mL (≈ 2.59 µM); in the experiment on Enterobacter cloacae, 32 µg/mL (≈ 82.8 µM); with Micrococcus luteus, over 128 µg/mL; against Staphylococcus aureus it was 16 µg/mL (≈ 41.4 µM). Also, the MIC against Escherichia coli [2] stood at 32 µg/mL (≈ 82.8 µM); against Bacillus subtilis, 4 µg/mL (≈ 10.4 µM); with Klebsiella oxytoca, 32 µg/mL (≈ 82.8 µM); against Escherichia coli [4], 8 µg/mL (≈ 20.7 µM). For the same molecule, the MNEC in [3] came out at 0.5 µg/mL.
For the molecule `CCn1c2cc(N3CCN(C)CC3)c(F)cc2n2c(=O)n(O)c(=O)cc12`, the minimal inhibitory concentration (MIC) in experiment [5] came to 16 µg/mL (≈ 44.3 µM); against Pseudomonas aeruginosa, 2 µg/mL (≈ 5.53 µM); in the experiment on Escherichia coli [1], 1 µg/mL (≈ 2.77 µM); against Enterobacter cloacae, 2 µg/mL (≈ 5.53 µM); with Micrococcus luteus, 16 µg/mL (≈ 44.3 µM); in the experiment on Staphylococcus aureus, 16 µg/mL (≈ 44.3 µM). Moreover, the minimum inhibitory concentration (MIC) with Escherichia coli [2] was 4 µg/mL (≈ 11.1 µM); against Bacillus subtilis, 8 µg/mL (≈ 22.1 µM); in the experiment on Klebsiella oxytoca, 4 µg/mL (≈ 11.1 µM); in the experiment on Escherichia coli [4] it was 2 µg/mL (≈ 5.53 µM). For the same molecule, the MNEC in experiment [3] was found to be 1 µg/mL.
For the molecule `CCn1c2cc(N3CCNCC3)c(F)cc2n2c(=O)[nH]c(=O)cc12`, the minimum inhibitory concentration (MIC) was over 64 µg/mL against Pseudomonas aeruginosa; 8 µg/mL (≈ 24.1 µM) against Escherichia coli [1]; 64 µg/mL (≈ 193 µM) in the experiment with Enterobacter cloacae; over 64 µg/mL in the experiment with Micrococcus luteus; over 64 µg/mL with Staphylococcus aureus; over 64 µg/mL against Escherichia coli [2]. The minimal inhibitory concentration (MIC) with Bacillus subtilis is 64 µg/mL (≈ 193 µM); in the experiment on Klebsiella oxytoca, over 64 µg/mL; against Escherichia coli [4] it was 16 µg/mL (≈ 48.3 µM). The same molecule had an MNEC in experiment [3] of 1 µg/mL.
For `CCn1c2cc(N3CCNCC3)c(F)cc2c2c(N)ncnc21`, the MIC in experiment [5] was over 128 µg/mL; in the experiment on Pseudomonas aeruginosa, over 128 µg/mL; against Escherichia coli [1], 16 µg/mL (≈ 50.9 µM); against Enterobacter cloacae, over 128 µg/mL; in the experiment with Staphylococcus aureus, over 128 µg/mL; against Escherichia coli [2] it was over 128 µg/mL. The values for the MIC with Klebsiella oxytoca and in the experiment on Escherichia coli [4] were over 128 µg/mL and 64 µg/mL (≈ 204 µM), respectively. This molecule returned an MNEC in [3] of 5 µg/mL.
`CCn1c2cc(N3CCNCC3)c(F)cc2n2c(=O)n(O)c(=O)cc12`: the MIC in [5] is over 64 µg/mL; against Pseudomonas aeruginosa, 4 µg/mL (≈ 11.5 µM); against Escherichia coli [1], 8 µg/mL (≈ 23 µM); against Enterobacter cloacae, 8 µg/mL (≈ 23 µM); in the experiment with Micrococcus luteus, 32 µg/mL (≈ 92.1 µM); against Staphylococcus aureus it was over 64 µg/mL. In addition, the MIC against Escherichia coli [2] came out at 32 µg/mL (≈ 92.1 µM); against Bacillus subtilis it was 32 µg/mL (≈ 92.1 µM); against Klebsiella oxytoca, 16 µg/mL (≈ 46.1 µM); against Escherichia coli [4], 8 µg/mL (≈ 23 µM). Further, in [3], the MNEC stood at 1 µg/mL.
Turning to `CN1CCN(c2cc3c(cc2F)n2c(=O)[nH]c(=O)cc2n3C2CC2)CC1`, the MIC in [5] is over 32 µg/mL; in the experiment on Pseudomonas aeruginosa it was 32 µg/mL (≈ 89.5 µM); in the experiment with Escherichia coli [1] it was 0.25 µg/mL (≈ 0.7 µM); with Enterobacter cloacae, 4 µg/mL (≈ 11.2 µM); against Micrococcus luteus it was over 32 µg/mL; with Staphylococcus aureus it was 16 µg/mL (≈ 44.8 µM). Further, the MIC with Escherichia coli [2] is 2 µg/mL (≈ 5.6 µM); against Bacillus subtilis, 4 µg/mL (≈ 11.2 µM); with Klebsiella oxytoca, 8 µg/mL (≈ 22.4 µM); against Escherichia coli [4], 2 µg/mL (≈ 5.6 µM). This molecule came in with an MNEC in experiment [3] of 1 µg/mL.
